Experimental data from ChEMBL document CHEMBL5034013, “Discovery of VNRX-7145 (VNRX-5236 Etzadroxil): An Orally Bioavailable β-Lactamase Inhibitor for Enterobacterales Expressing Ambler Class A, C, and D Enzymes” (J Med Chem, 2021).

What was measured:
[1] = Oral bioavailability in rat at 10 mg/kg administered as cassette dose measured by UPLC-MS/MS; type: ADME, organism-based; conditions: in vivo
Outline: (§1)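 Ester prodrugs are given to rats by oral gavage, some as a cassette with another ester. F is the percent absolute oral bioavailability of the parent, corrected for the MW difference between prodrug and parent.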

Escherichia coli [2] = assay: Antibacterial activity against Escherichia coli expressing CTX-M-15/TEM-1 assessed as concentration required to restore ceftibuten activity incubated for 16 to 20 hrs in presence of 1 ug/ml ceftibuten by broth microdilution method; type: functional; conditions: time 16-20 hrs
[3] = Inhibition of bacterial beta-lactamase KPC-2 using imipenem as substrate preincubated for 15 mins followed by substrate addition and measured after 10 mins by spectrophotometric analysis; set-up: species or system Bacteria
Outline: (§2)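 IC50 is the mean of duplicate runs on separate days. A run was repeated automatically if it differed by more than 20% from the previous result.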

Escherichia coli [4] = assay: Antibacterial activity against Escherichia coli 786978 expressing KPC assessed as concentration required to restore ceftibuten activity incubated for 16 to 20 hrs in presence of 1 ug/ml ceftibuten by broth microdilution method; type: functional; conditions: time 16-20 hrs
Escherichia coli [5] = assay: Antibacterial activity against Escherichia coli J53 expressing SHV-5/TEM-1/AmpC assessed as concentration required to restore ceftibuten activity incubated for 16 to 20 hrs in presence of 1 ug/ml ceftibuten by broth microdilution method; type: functional; conditions: time 16-20 hrs
Klebsiella pneumoniae [6] = assay: Antibacterial activity against Klebsiella pneumoniae 196477 expressing AmpC/CMY-2/TEM-1/CTX-M-15 assessed as concentration required to restore ceftibuten activity incubated for 16 to 20 hrs in presence of 1 ug/ml ceftibuten by broth microdilution method; type: functional; conditions: time 16-20 hrs
[7] = Inhibition of bacterial beta-lactamase AmpC using nitrocefin as substrate preincubated for 15 mins followed by substrate addition and measured after 10 mins by spectrophotometric analysis; set-up: species or system Bacteria; outline: as §2
Klebsiella pneumoniae [8] = assay: Antibacterial activity against Klebsiella pneumoniae expressing OXA-48 assessed as concentration required to restore ceftibuten activity incubated for 16 to 20 hrs in presence of 1 ug/ml ceftibuten by broth microdilution method; type: functional; conditions: time 16-20 hrs
Klebsiella pneumoniae [9] = assay: Antibacterial activity against Klebsiella pneumoniae 156309 expressing SHV-11/TEM-1/KPC-2 assessed as concentration required to restore ceftibuten activity incubated for 16 to 20 hrs in presence of 1 ug/ml ceftibuten by broth microdilution method; type: functional; conditions: time 16-20 hrs
[10] = Inhibition of bacterial beta-lactamase SHV-5 using cefotaxime as substrate preincubated for 15 mins followed by substrate addition and measured after 10 mins by spectrophotometric analysis; set-up: species or system Bacteria; outline: as §2
Escherichia coli [11] = assay: Antibacterial activity against Escherichia coli 664507 expressing OXA-48 assessed as concentration required to restore ceftibuten activity incubated for 16 to 20 hrs in presence of 1 ug/ml ceftibuten by broth microdilution method; type: functional; conditions: time 16-20 hrs
Outline: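 Tested against a 25-strain challenge panel of clinical E. coli and K. pneumoniae isolates carrying ESBL (n = 5), KPC (n = 11), class C (n = 4) or OXA-48 (n = 5) β-lactamases. Ceftibuten was held at 1 μg/mL while the BLI concentration varied. The read-out was the BLI concentration that rescued ceftibuten activity.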

[12] = Inhibition of bacterial beta-lactamase OXA-48 using nitrocefin as substrate preincubated for 15 mins followed by substrate addition and measured after 10 mins by spectrophotometric analysis; set-up: species or system Bacteria; outline: as §2
Klebsiella pneumoniae [13] = assay: Antibacterial activity against Klebsiella pneumoniae expressing SHV-12/TEM-1 assessed as concentration required to restore ceftibuten activity incubated for 16 to 20 hrs in presence of 1 ug/ml ceftibuten by broth microdilution method; type: functional; conditions: time 16-20 hrs
[14] = Oral bioavailability in rat at 3 mg/kg administered as cassette dose measured by UPLC-MS/MS; type: ADME, organism-based; conditions: in vivo; outline: as §1
[15] = 10 mg/kg, in the assay text read “measured” for “administered as cassette dose measured”

Structure (SMILES)	bioavailability [1] [%]	Activity (Escherichia coli [2]) [µg/mL]	IC50 [3] [µM]	Activity (Escherichia coli [4]) [µg/mL]	Activity (Escherichia coli [5]) [µg/mL]	Activity (Klebsiella pneumoniae [6]) [µg/mL]	IC50 [7] [µM]	Activity (Klebsiella pneumoniae [8]) [µg/mL]	Activity (Klebsiella pneumoniae [9]) [µg/mL]	IC50 [10] [µM]	Activity (Escherichia coli [11]) [µg/mL]	IC50 [12] [µM]	Activity (Klebsiella pneumoniae [13]) [µg/mL]	further results
CCC(=O)N[C@H]1Cc2cccc(C(=O)OCOC(=O)OC(C)C)c2OB1O	23													
N#CCCC(=O)N[C@H]1Cc2cccc(C(=O)O)c2OB1O		0.12	0.033	0.5	0.03	0.03	0.014	2	2	0.012	0.12	0.687	0.06	
CC(C)(C)C(=O)OCOC(=O)c1cccc2c1OB(O)[C@@H](NC(=O)CCC(N)=O)C2														bioavailability [14]: < 5%
CC(C)(C)C(=O)OCOC(=O)c1cccc2c1OB(O)[C@@H](NC(=O)CCC#N)C2														bioavailability [1, 15]: 20%
CCOC(=O)c1cccc2c1OB(O)[C@@H](NC(=O)CC)C2														bioavailability [14]: < 5%
CCCC(=O)N[C@H]1Cc2cccc(C(=O)O)c2OB1O		0.12	0.093	0.5	0.016	0.03	0.009	1	1	0.036	0.25	0.426	0.12	
CC(F)(F)CCC(=O)N[C@H]1Cc2cccc(C(=O)O)c2OB1O		0.5	0.041	1	0.03	0.12	0.007	4	4		0.25	2.39	0.03	
CC(C)(C)C(=O)OCOC(=O)c1cccc2c1OB(O)[C@@H](NC(=O)CCNS(C)(=O)=O)C2														bioavailability [14]: < 5%
CCC(=O)N[C@H]1Cc2cccc(C(=O)OCOC(=O)OC(CC)CC)c2OB1O	33													
O=C(CCC(F)(F)F)N[C@H]1Cc2cccc(C(=O)O)c2OB1O		1	0.043	1	0.03	0.5	0.009	8	2	0.008	0.25	1.62	0.06	
CCC(=O)N[C@H]1Cc2cccc(C(=O)OCOC(=O)OC3CCCC3)c2OB1O	24													
NS(=O)(=O)CCC(=O)N[C@H]1Cc2cccc(C(=O)O)c2OB1O		0.25	0.035	1	0.12	0.03	0.003	2	2	0.008	0.12	8.55	0.06	
CCOC(=O)c1cccc2c1OB(O)[C@@H](NC(=O)CCNS(N)(=O)=O)C2														bioavailability [14]: < 5%
CCOC(C)(C)C(=O)OCOC(=O)c1cccc2c1OB(O)[C@@H](NC(=O)CC)C2	28													
CCOC(=O)c1cccc2c1OB(O)[C@@H](NC(=O)CCC(N)=O)C2														bioavailability [14]: < 5%
CCC(=O)N[C@H]1Cc2cccc(C(=O)OCOC(=O)C(C)C)c2OB1O	38													
NC(=O)CCC(=O)N[C@H]1Cc2cccc(C(=O)O)c2OB1O		0.12	0.069	1	2	0.016	0.006	0.5	2	0.514	0.06	1.79	0.12	
CCC(=O)N[C@H]1Cc2cccc(C(=O)OCOC(C)=O)c2OB1O	10													
CCCC(=O)N[C@H]1Cc2cccc(C(=O)OCOC(=O)C(C)(C)C)c2OB1O														F ([14]; 3 mg/kg): 31%
CC(=O)CCC(=O)N[C@H]1Cc2cccc(C(=O)OCOC(=O)C(C)(C)C)c2OB1O														bioavailability [1, 15]: 95%
C#CCCC(=O)N[C@H]1Cc2cccc(C(=O)O)c2OB1O		0.25	0.031	1	1	0.06	0.006	4	2	0.017	0.5	0.627	0.06	
CS(=O)(=O)NCCC(=O)N[C@H]1Cc2cccc(C(=O)O)c2OB1O		0.12	0.028	0.5	0.016	0.03	0.005	2	1	0.012	0.03	4.67	0.016	
CCC(=O)N[C@H]1Cc2cccc(C(=O)OCOC(=O)C3CCCC3)c2OB1O	19													
